Assay [1] concerns Severe acute respiratory syndrome coronavirus 2. The assay can be described thus: Inhibition of SARS-CoV-2 3CL protease at 50 uM using DABCYL-KTSAVLQ-SGFRKME-EDANS as substrate preincubated with enzyme for 30 mins followed by substrate addition and measured after 1 hr by fluorescence spectrophotometry relative to control. As to conditions: time 1.5 hrs. The essentials: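 SARS-CoV-2 3CLpro was expressed in E. coli BL21(DE3) and purified on a HisTrap column. Enzyme at 150 nM (114 nM after inhibitor addition) in assay buffer with 1 mM DTT was preincubated 30 min at room temperature with 50 μM final compound from DMSO. Then 11.76 μM final substrate was added. Fluorescence (ex 360/em 460 nm) was followed for ≥1 h. Initial slopes were compared with a DMSO control. Run in duplicate.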

A short description of assay [2]: Inhibition of SARS-CoV-2 3CL protease using DABCYL-KTSAVLQ-SGFRKME-EDANS as substrate preincubated with enzyme for 30 mins followed by substrate addition and measured after 1 hr by fluorescence spectrophotometry. Set-up: species or system Severe acute respiratory syndrome coronavirus 2.
Assay [3] addresses Procathepsin L (Homo sapiens) (UniProt P07711). The assay can be described thus: Inhibition of Cathepsin L (unknown origin) using fluorogenic substrate at 50 uM measured after 10 mins by fluorescence based assay. In short, it runs like this:
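Kit-based cathepsin L fluorogenic assay, with compounds tested from 0.1 to 100 μM. Inhibitor and enzyme were incubated 10 min at room temperature. Fluorescence was read at ex 360/em 460 nm. Percent inhibition came from slopes versus a no-inhibitor blank. E-64 at 10 μM served as reference. Duplicates.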

Chain of Procathepsin L (Homo sapiens) (P07711 114-333 limits assumed): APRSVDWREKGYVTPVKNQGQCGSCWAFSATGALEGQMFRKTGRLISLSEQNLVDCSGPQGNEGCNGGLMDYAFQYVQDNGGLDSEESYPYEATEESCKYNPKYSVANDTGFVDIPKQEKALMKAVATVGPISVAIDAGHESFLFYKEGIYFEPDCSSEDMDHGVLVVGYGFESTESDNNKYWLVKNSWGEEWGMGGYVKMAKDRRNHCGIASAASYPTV

In the case of `C/C=C/C(=O)N(c1ccc(C(C)(C)C)cc1)C(C(=O)NC1CCCCC1)c1ccncc1` (stereo not drawn), the inhibition in assay [1] came out at 24%. Compound `CC#CC(=O)N(c1ccc(NC(C)=O)cc1)C(C(=O)NC1CCCCC1)c1cccnc1` (stereo not drawn) gave an inhibition in assay [1] of 23%. In assay [2], `CC(C)(C)c1ccc(N(C(=O)CCl)C(C(=O)NC2CCCC2)c2cccnc2)cc1` (stereo not drawn) showed an IC50 of 380 nM. Moreover, the inhibition in assay [1] is more than 95%. In assay [2], `C=CS(=O)(=O)N(c1ccc(C(C)(C)C)cc1)C(C(=O)N[C@@H](C)c1ccccc1)c1cccnc1` (mixture of isomers; 14g) [listing 1 of 2 here] gave an IC50 of 320 nM. For the compound `C=CS(=O)(=O)N(c1ccc(C(C)(C)C)cc1)C(C(=O)N[C@@H](C)c1ccccc1)c1cccnc1` (mixture of isomers; 14h) [listing 1 of 2 here], the inhibition in assay [1] was more than 95%. Regarding `CC(C)(C)NC(=O)C(c1cccnc1)N(C(=O)c1ccco1)c1ccc(C(C)(C)C)cc1` (stereo not drawn), the inhibition in assay [1] is more than 95%. Compound `CC(=O)N(c1ccc(C(C)(C)C)cc1)C(C(=O)NC1CCCCC1)c1cccnc1` (stereo not drawn) returned an inhibition in assay [1] of 25%. `CC(C)(C)c1ccc(N(C(=O)CCl)C(C(=O)NC2CCCCC2)c2cccnc2)cc1` (stereo not drawn) came in with an IC50 in assay [2] of 410 nM. Further, the inhibition in assay [1] is more than 95%; in assay [3], 25%. Take `CC(C)(C)c1ccc(N(C(=O)C2=CCCC2)C(C(=O)NC2CCCCC2)c2cnc3ccccc3c2)cc1` (stereo not drawn): the inhibition in assay [1] worked out at 18%.

The compound `CC#CC(=O)N(c1ccc(OC)cc1)C(C(=O)NC1CCCCC1)c1cccnc1` (stereo not drawn) showed an inhibition in assay [1] of 39%. `CC#CC(=O)NC(C(=O)NC1CCCCC1)c1cccnc1` (stereo not drawn) showed an inhibition in assay [1] of 10%. Still for that read-out and setting: the same measure for `CCOC(=O)/C=C/C(=O)N(c1ccc(C(C)(C)C)cc1)C(C(=O)NC1CCCCC1)c1cccnc1` (stereo not drawn): 59%. Compound `CC(C)(C)c1ccc(N(C(=O)C2=CCCC2)C(C(=O)NC2CCCCC2)c2cccnc2)cc1` (stereo not drawn) showed an inhibition in assay [1] of 55%. Regarding `C=CS(=O)(=O)N(c1ccc(C(C)(C)C)cc1)C(C(=O)NCCc1cccc(OC)c1)c1cccnc1` (stereo not drawn), the IC50 in assay [2] was determined as 240 nM. In assay [1], this compound displayed an inhibition of more than 95%. The compound `CC(C)(C)c1ccc(N(CC#N)C(C(=O)NC2CCCCC2)c2cccnc2)cc1` (stereo not drawn) returned an inhibition in assay [1] of less than 5%. Regarding `CC(C)(C)c1ccc(N(C(=O)CCl)C(C(=O)NC2CCCCC2)c2ccsc2)cc1` (stereo not drawn), the inhibition in assay [1] came to 22%. With `CC(C)(C)c1ccc(N(C(=O)C(=O)C(F)(F)F)C(C(=O)NC2CCCCC2)c2cccnc2)cc1` (stereo not drawn), the IC50 in assay [2] is 12400 nM. Also, in assay [1], the inhibition is 77%. `CC#CC(=O)N(c1ccc(OC(F)F)cc1)C(C(=O)NC1CCCCC1)c1cccnc1` (stereo not drawn) registered an IC50 in assay [2] of 45100 nM. In addition, the inhibition in assay [1] turned out to be 77%. For the compound `CC#CC(=O)N(c1ccc(F)cc1)C(C(=O)NC1CCCCC1)c1cccnc1` (stereo not drawn), in assay [1], the inhibition stood at 65%. Turning to `C=CS(=O)(=O)N(c1ccc(C(C)(C)C)cc1)C(C(=O)NCCc1cccc(Cl)c1)c1cccnc1` (stereo not drawn), in assay [2], the IC50 was 170 nM. For the same compound, the values for the inhibition in assay [1] and in assay [3] were more than 95% and 15%, respectively. In assay [1], `CC(C)(C)c1ccc(N(C(=O)C2=CCCCC2)C(C(=O)NC2CCCCC2)c2cccnc2)cc1` (stereo not drawn) displayed an inhibition of 52%. Consider `CC(C)(C)c1ccc(N(C(=O)c2c[nH]cn2)C(C(=O)NC2CCCCC2)c2cccnc2)cc1` (stereo not drawn), for which, in assay [1], the inhibition was more than 95%. Take `CC#CC(=O)N(Cc1ccccc1)C(C(=O)NC1CCCCC1)c1cccnc1` (stereo not drawn): the inhibition in assay [1] was less than 5%. As to `C=CS(=O)(=O)N(c1ccc(C(C)(C)C)cc1)C(C(=O)N[C@@H](C)c1ccccc1)c1cccnc1` (mixture of isomers; 14h) [listing 2 of 2 here], in assay [2], the IC50 is 6000 nM.

In the case of `CC(C)(C)c1ccc(NC(C(=O)NC2CCCCC2)c2cccnc2)cc1` (stereo not drawn), the inhibition in assay [1] was 28%.

In the case of `CC(C)(C)c1ccc(N(C(=O)C2=CCCC2)C(C(=O)NC2CCCC2)c2cccnc2)cc1` (stereo not drawn), the inhibition in assay [1] was determined as 16%. Take `CC#CC(=O)N(c1ccc(C(C)(C)C)cc1)C(C(=O)NC1CCCCC1)c1csc2ccccc12` (stereo not drawn): in assay [1], the inhibition came to 57%. As to `CC#CC(=O)N(c1ccc(C(C)(C)C)cc1)C(C(=O)NC1CCCC1)c1cccnc1` (stereo not drawn), the IC50 in assay [2] is 9700 nM. This compound displayed an inhibition in assay [1] of 88%.

`Cc1cnc(C(C(=O)NC2CCCCC2)N(C(=O)CCl)c2ccc(C(C)(C)C)cc2)cn1` (stereo not drawn) returned an IC50 in assay [2] of 980 nM. This compound also yielded an inhibition in assay [1] of more than 95%. In turn, `CC(C)(C)c1ccc(N(C(=O)CF)C(C(=O)NC2CCCCC2)c2cccnc2)cc1` (stereo not drawn) registered an inhibition in assay [1] of 30%.

In the case of `CC#CC(=O)N(c1ccc(C(C)(C)C)cc1)C(C(=O)NC1CCCCC1)c1cncc2ccccc12` (stereo not drawn), in assay [2], the IC50 stood at 5000 nM. In assay [1], this compound had an inhibition of more than 95%.

With `C=CS(=O)(=O)N(c1ccc(C(C)(C)C)cc1)C(C(=O)NCCc1ccc(OC)cc1)c1cccnc1` (stereo not drawn), half-maximal inhibition in assay [2] (IC50) required 280 nM. The inhibition in assay [1] is more than 95%.

In turn, `C=CS(=O)(=O)N(c1ccc(C(C)(C)C)cc1)C(C(=O)NCCCc1ccccc1)c1cccnc1` (stereo not drawn) registered an IC50 in assay [2] of 520 nM. For the same compound, in assay [1], the inhibition was more than 95%. Consider `N#CCNC(C(=O)NC1CCCCC1)c1cccnc1` (stereo not drawn), for which, in assay [1], the inhibition is 25%. The compound `C/C=C/C(=O)N(c1ccc(C(C)(C)C)cc1)C(C(=O)NC1CCCCC1)c1cccnc1` (stereo not drawn) had an inhibition in assay [1] of 63%. `C=CC(=O)N(c1ccc(C(C)(C)C)cc1)C(C(=O)NC(C)(C)C)c1cccnc1` (stereo not drawn): in assay [1], the inhibition was 68%. As for `CC(C)(C)c1ccc(N(C(=O)C#CCO)C(C(=O)NC2CCCCC2)c2cccnc2)cc1` (stereo not drawn), the IC50 in assay [2] was determined as 850 nM. Also, the inhibition in assay [1] was more than 95%.

For `CC#CC(=O)N(c1ccc(C(C)(C)C)cc1)C(CN1CC(=O)NC1=O)C(=O)NC1CCCCC1` (stereo not drawn), in assay [1], the inhibition came out at 10%. `C=CS(=O)(=O)N(c1ccc(C(C)(C)C)cc1)C(C(=O)NC1CCN(Cc2ccccc2)CC1)c1cccnc1` (stereo not drawn) yielded an IC50 in assay [2] of 220 nM. The compound further gave an inhibition in assay [1] of more than 95%. In turn, `CC#CC(=O)N(c1ccc(C(C)(C)C)cc1)C(C(=O)NC1CCCCC1)c1cn[nH]c1` (stereo not drawn) registered an inhibition in assay [1] of 19%. As to `CC#CC(=O)N(c1ccc(C(C)(C)C)cc1)C(C(=O)NC(C)(C)C)c1cccnc1` (stereo not drawn), half-maximal inhibition in assay [2] (IC50) was put at 15000 nM. Further, in assay [1], the inhibition is 93%.

In assay [1], `CC(C)(C)c1ccc(N(C(=O)C2=CCCC2)C(C(=O)NC2CCCCC2)c2nc3ccccc3s2)cc1` (stereo not drawn) showed an inhibition of less than 5%.

For the compound `C/C=C(\C)C(=O)N(c1ccc(C(C)(C)C)cc1)C(C(=O)NC1CCCCC1)c1cccnc1` (stereo not drawn), the inhibition in assay [1] worked out at 47%.

As for `O=C(NC1CCCCC1)C(c1cccnc1)N1CCC1=O` (stereo not drawn), the inhibition in assay [1] was less than 5%. Still for that read-out and setting: the value for `CC(C)(C)c1ccc(N(C(=O)C2=CCCC2)C(C(=O)NC2CCCCC2)c2cncc3ccccc23)cc1` (stereo not drawn) was less than 5%; that for `CC(=O)C(=O)N(c1cccc(C)c1)C(C(=O)NC1CCCCC1)c1cccnc1` (stereo not drawn) was less than 5%; that for `CC(=O)N(c1ccc(C(C)(C)C)cc1)C(C(=O)NC(C)(C)C)c1cccnc1` (stereo not drawn) was less than 5%.

For `CC#CC(=O)N(c1cccc(NC(C)=O)c1)C(C(=O)NC1CCCCC1)c1cccnc1` (stereo not drawn), the inhibition in assay [1] was determined as 43%.

`CC(=O)C(=O)N(c1ccc(C(C)(C)C)cc1)C(C(=O)NC1CCCCC1)c1cccnc1` (stereo not drawn) gave an IC50 in assay [2] of 5200 nM. Also, the inhibition in assay [1] turned out to be 92%. With `CC(C)(C)c1ccc(N(C(=O)C2=CCCC2)C(C(=O)NC2CCCCC2)c2cnc[nH]2)cc1` (stereo not drawn), the inhibition in assay [1] worked out at 24%. On the same count and under the same terms, the value for `CC#CC(=O)N(c1ccc(C(C)(C)C)cc1)C(C(=O)NC1CCCCC1)c1nc2ccccc2s1` (stereo not drawn) was 54%; that for `C=C(C)C(=O)N(c1ccc(C(C)(C)C)cc1)C(C(=O)NC1CCCCC1)c1cccnc1` (stereo not drawn) was 30%; that for `C/C=C/C(=O)N(c1ccc(C(C)(C)C)cc1)C(C(=O)NC(C)(C)C)c1cccnc1` (stereo not drawn) was 33%. Regarding `CC(C)(C)c1ccc(N(C(=O)CCl)C(C(=O)NC2CCCCC2)c2ccncc2)cc1` (stereo not drawn), in assay [2], half-maximal inhibition (IC50) was put at 840 nM. In assay [1], this compound had an inhibition of more than 95%. In the case of `C=CC(=O)N(c1ccc(C(C)(C)C)cc1)C(C(=O)NC1CCCCC1)c1cccnc1` (stereo not drawn), the inhibition in assay [1] came out at 84%. On the same count and under the same terms, the value for `CCOC(=O)N(c1ccc(C(C)(C)C)cc1)C(C(=O)NC1CCCCC1)c1cccnc1` (stereo not drawn) was 35%; that for `CC(C)(C)c1ccc(N(C(=O)/C=C/c2ccccc2)C(C(=O)NC2CCCCC2)c2cccnc2)cc1` (stereo not drawn) was 44%.

For `CC(C)(C)c1ccc(N(C(=O)C2=CCCC2)C(C(=O)NC2CCCCC2)c2ccncc2)cc1` (stereo not drawn), in assay [1], the inhibition worked out at 19%.

`CC(C)(C)c1ccc(N(C(=O)CCl)C(C(=O)NCc2ccccc2)c2cccnc2)cc1` (stereo not drawn): the IC50 in assay [2] amounted to 920 nM. In addition, the inhibition in assay [1] is more than 95%.

`CC#CC(=O)N(c1ccc(C(C)(C)C)cc1)C(C(=O)NC1CCCCC1)c1cccnc1` (stereo not drawn): the IC50 in assay [2] came out at 5300 nM. The same compound registered an inhibition in assay [1] of more than 95%. `CC(C)(C)c1ccc(N(C(=O)C2=CCCC2)C(C(=O)NC2CCCCC2)c2ccsc2)cc1` (stereo not drawn) yielded an inhibition in assay [1] of 22%.

In turn, `CC#CC(=O)N(c1ccc(C(C)(C)C)cc1)C(C(=O)NCc1ccccc1)c1cccnc1` (stereo not drawn) registered an IC50 in assay [2] of more than 30000 nM. The same compound registered an inhibition in assay [1] of 69%. On the same counts, the results for `CC(C)(C)c1ccc(N(C(=O)CC#N)C(C(=O)NC2CCCCC2)c2cccnc2)cc1` (stereo not drawn) are 7000 nM and 74%.

`CC(C)(C)c1ccc(N(C(=O)C2=CCCC2)C(C(=O)NC2CCCCC2)c2cncnc2)cc1` (stereo not drawn) yielded an inhibition in assay [1] of 38%. As to `CC#CC(=O)N(c1ccc(C(C)(C)C)cc1)C(C(=O)NC1CCCCC1)c1cnc2ccccc2c1` (stereo not drawn), in assay [1], the inhibition was 80%. On to `C=CS(=O)(=O)N(c1ccc(C(C)(C)C)cc1)C(C(=O)N[C@@H](C)c1ccccc1)c1cccnc1` (mixture of isomers; 14g) [listing 2 of 2 here], for which, in assay [1], the inhibition was more than 95%.
